# Measured values as given in ChEMBL document CHEMBL1156744, “Anti-tumoral activity of imidazoquines, a new class of antimalarials derived from primaquine” (Bioorg Med Chem Lett, 2009).
# Key:
# Format in all cases: functional, cell-based
# HT-29 = experiment: Antitumor activity against human HT-29 cells after 48 hours hrs by SRB assay; conditions: HT-29, 48 h
# In short: (§1)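 Seeded cells were exposed to each compound across a broad concentration range for 48 h. Growth was read by sulforhodamine B staining, compared against untreated control. Values are mean ± SEM, n = 3–6.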
# Caco-2 = experiment: Antitumor activity against human Caco-2 cells after 48 hours hrs by SRB assay; conditions: Caco-2, 48 h; in short: as §1
# MCF7 = experiment: Antitumor activity against human MCF7 cells after 48 hours hrs by SRB assay; conditions: MCF7, 48 h; in short: as §1
compound,measurement,setting,value
COc1cc(N)c2ncccc2c1,IC50,HT-29,> 100 µM
same,IC50,Caco-2,> 100 µM
same,IC50,MCF7,86.5 µM
COc1cc(NC(C)CCCNC(=O)CN2C(=O)[C@H](C)NC2(C)C)c2ncccc2c1 (stereo partly specified),IC50,HT-29,> 100 µM
same,IC50,Caco-2,58 µM
same,IC50,MCF7,38.3 µM
FC(F)(F)c1ccc2c(Cl)ccnc2c1,IC50,HT-29,> 100 µM
same,IC50,Caco-2,52.3 µM
same,IC50,MCF7,63 µM
COc1cc(NC(C)CCCNC(C)=O)c2ncccc2c1 (stereo unspecified),IC50,HT-29,> 100 µM
same,IC50,Caco-2,46 µM
same,IC50,MCF7,57.3 µM
COc1cc(NC(C)CCCNC(=O)CNC(=O)[C@H](C)N)c2ncccc2c1 (stereo partly specified),IC50,HT-29,92.3 µM
same,IC50,Caco-2,> 100 µM
same,IC50,MCF7,21.3 µM
COc1cc(NC(C)CCCN2C(=O)[C@H](C)NC2(C)C)c2ncccc2c1 (stereo partly specified),IC50,HT-29,> 100 µM
same,IC50,Caco-2,71 µM
same,IC50,MCF7,42.3 µM
COc1cc(NC(C)CCCNC(=O)C2CCCN2C(=O)[C@@H](C)N)c2ncccc2c1 (stereo partly specified),IC50,HT-29,> 100 µM
same,IC50,Caco-2,64 µM
same,IC50,MCF7,15 µM
COc1cc(NC(C)CCCN)c2ncccc2c1 (stereo unspecified) [PRIMAQUINE],IC50,HT-29,69.7 µM
same,IC50,Caco-2,48 µM
same,IC50,MCF7,6.9 µM
COc1cc(NC(C)CCCN2C(=O)CN(C(C)=O)C2(C)C)c2ncccc2c1 (stereo unspecified),IC50,HT-29,> 100 µM
same,IC50,Caco-2,60 µM
same,IC50,MCF7,> 100 µM
COc1cc(NC(C)CCCNC(=O)CN2C(=O)[C@H](C)NC23CCCCC3)c2ncccc2c1 (stereo partly specified),IC50,HT-29,> 100 µM
same,IC50,Caco-2,74.7 µM
same,IC50,MCF7,27 µM
O=C(O)c1cc2ccccc2nc1Cl,IC50,HT-29,> 100 µM
same,IC50,Caco-2,81 µM
same,IC50,MCF7,> 100 µM
COc1cc(NC(C)CCCN2C(=O)CN(C(=O)[C@H](C)N)C2(C)C)c2ncccc2c1 (stereo partly specified),IC50,HT-29,46.3 µM
same,IC50,Caco-2,> 100 µM
same,IC50,MCF7,20 µM
